≈ marks a conversion by molar mass, not a printed value. Calls of active or inactive are those of the source. No cut-off for these calls is given here.
Columns and labels:
[1] = test system: Mycobacterium tuberculosis; assay: Antimycobacterial activity against Mycobacterium tuberculosis H37Rv ATCC 25618 after 10 to 14 days by microplate alamar blue assay; assay type: functional
[2] = test system: Mycobacterium tuberculosis; assay: Antimycobacterial activity against Mycobacterium tuberculosis pSMT1 infected in mouse J774A.1 ATCC TIB-67 cells assessed as viable bacterial count at 0.125 ug/ml for 4 days followed by 3 days incubation in drug-free medium by luciferase reporter gene assay; assay type: functional
Outline: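 Mtb-infected J774A.1 mouse macrophages exposed to drug for 4 days, then medium replaced with drug-free medium and cultures incubated 3 more days. Triplicate wells lysed on day 0 and day 7 and viable bacteria measured as relative light units. Isoniazid control at 0.125 μg/ml.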

[3] = test system: Mycobacterium tuberculosis; assay: Antimycobacterial activity against Mycobacterium tuberculosis H37Rv infected in C3H/HeNCrlBR mouse assessed as prevention of body weight loss at 10 mg/kg, po administered 7 days after infection for 2 weeks measured after 10 to 15 days relative to control; assay type: functional, organism-based; parameters: dose 10 mg/kg
Outline: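 Treatment began 7 days after infection: oral gavage once daily at 10 mg/kg for 2 wk. Body weights tracked from day 0 through day 21 and compared with uninfected mice and infected placebo-treated mice. Mortality was followed after therapy ended.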

[4] = test system: Mycobacterium tuberculosis; assay: Antimycobacterial activity against recombinant strain Mycobacterium tuberculosis Rv0341 by firefly luciferase reporter gene assay; assay type: functional, organism-based
Outline: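 Recombinant Mtb carrying a promoter fused to firefly luciferase, which is activated and produces light when cell wall biosynthesis is inhibited. High-throughput luminescence read-out.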

[5] = test system: Mycobacterium tuberculosis; assay: Antimycobacterial activity against Mycobacterium tuberculosis pSMT1 infected in mouse J774A.1 ATCC TIB-67 cells assessed as inhibition of intracellular bacterial growth at MIC for 4 days followed by 3 days incubation in drug-free medium by luciferase reporter gene assay; assay type: functional
[6] = test system: Mycobacterium tuberculosis; assay: Antimycobacterial activity against Mycobacterium tuberculosis pSMT1 infected in mouse J774A.1 ATCC TIB-67 cells assessed as viable bacterial count at 4 ug/ml for 4 days followed by 3 days incubation in drug-free medium by luciferase reporter gene assay; assay type: functional
J774.A1 = assay: Cytotoxicity against mouse J774A1 cells assessed as cell aggregation at 4 ug/ml; assay type: cell-based

## c1ccc(CC2CCN(CC3CCN(CC(c4ccccc4)c4ccccc4)CC3)CC2)cc1
[1]
  MIC: 11 µg/mL (≈ 24.3 µM)

## NNC(=O)c1ccncc1 [ISONIAZID]
[2]
  Activity: 4 RLU

## OC1CCN(CC2CCN(CCOc3ccccc3)CC2)CC1
[1]
  MIC: 8 µg/mL (≈ 25.1 µM)

## OC1CCN(CC2CCN(CC3CCCCCC3)CC2)CC1
[1]
  MIC: 14 µg/mL (≈ 45.4 µM)

## OC1CCN(CC2CCN(CC34CC5CC(CC(C5)C3)C4)CC2)CC1
[3]
  Activity: Active
[4]
  Activity: Active
[5]
  inhibition (INH): >90%
[6]
  Activity: 354 RLU
[1]
  Activity: Active
  MIC: 4 µg/mL (≈ 11.5 µM)

## c1ccc(CC2CCN(CC3CCN(CC45CC6CC(CC(C6)C4)C5)CC3)CC2)cc1
[1]
  MIC: 10 µg/mL (≈ 23.8 µM)

## OC1CCN(CC2CCN(CC(c3ccccc3)c3ccccc3)CC2)CC1
[3]
  Activity: Active
[4]
  Activity: Active
J774.A1
  Activity: Toxic
[1]
  Activity: Active
  MIC: 4 µg/mL (≈ 10.6 µM)

## OCC1CCCN(CC2CCN(CC(c3ccccc3)c3ccccc3)CC2)C1 (stereo not drawn)
[1]
  MIC: 40 µg/mL (≈ 102 µM)

## c1ccc(CC2CCN(CC3CCN(CCC45CC6CC(CC(C6)C4)C5)CC3)CC2)cc1
[1]
  MIC: 5 µg/mL (≈ 11.5 µM)

## OC1CCN(CC2CCN(C3C4CC5CC(C4)CC3C5)CC2)CC1 (stereo not drawn)
[4]
  Activity: Active
[1]
  Activity: Active

## CC(C)=CCC/C(C)=C/CN1CCC(CN2CCC(Cc3ccccc3)CC2)CC1
[1]
  MIC: 20 µg/mL (≈ 48.9 µM)

## OC1CCN(CC2CCN(CCC34CC5CC(CC(C5)C3)C4)CC2)CC1
[1]
  MIC: 15 µg/mL (≈ 41.6 µM)

## CCC(CN1CCC(CN2CCC(O)CC2)CC1)c1ccccc1 (stereo not drawn)
[1]
  MIC: 8 µg/mL (≈ 24.2 µM)

From ChEMBL document CHEMBL1821655, “Identification of SQ609 as a lead compound from a library of dipiperidines” (Bioorg Med Chem Lett, 2011)
